For data set [1] the following is noted: cited from earlier work.
For data set [2] the following is noted: cited from earlier work. The source holds these as a separate data set.
Data set [3] is described as follows: Solubility of celecoxib in oils and cosurfactants. It counts as physicochemical. To be noted: thermodynamic from solid. Summed up:
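Excess solid test compound was stirred magnetically in 2 mL of each neat oil or cosurfactant at room temperature for 24 hrs, then centrifuged at 10,000 rpm for 10 mins. The supernatant was passed through a 0.45 µm membrane, diluted with methanol, and quantified by HPLC on a 5 µm C18 reversed-phase column (4.6×250 mm).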

This is an account of results in publication PMC6503206 (International Journal of Nanomedicine, 2019).

By solubility is commonly meant the concentration that dissolves in the medium under given conditions.

≈ marks a conversion by molar mass, not a printed value.

With `CCN(CC)c1ccc2nc3c4ccccc4c(=O)cc-3oc2c1` [Nile red], in data set [1], the log partition coefficient is listed as 5.0.

As for `Cc1ccc(-c2cc(C(F)(F)F)nn2-c2ccc(S(N)(=O)=O)cc2)cc1` [celecoxib, Celecoxib], the solubility in water in data set [2] was 0.00255 to 0.00457 mg/mL. The solubility at 24 h in data set [3] (PEG 400, organic solvent or mixture) was 433 ± 31.7 mg/mL (≈ 1140 mM); in data set [3] (ethanol, organic solvent or mixture), 79.2 ± 10.2 mg/mL (≈ 208 mM); in data set [3] (fish oil, oil or lipid) it was 3.25 ± 0.16 mg/mL (≈ 8.52 mM); in data set [3] (glycerine, organic solvent or mixture), 0.42 ± 0.01 mg/mL (≈ 1.1 mM); in data set [3] (medium-chain triglycerides (MCT oil), oil or lipid) it was 11.6 ± 3.08 mg/mL (≈ 30.5 mM); in data set [3] (oleic acid, oil or lipid), 0.73 ± 0.06 mg/mL (≈ 1.91 mM). Also, the solubility at 24 h in data set [3] (propylene glycol (PG), organic solvent or mixture) is 24.2 ± 0.99 mg/mL (≈ 63.6 mM).
